Laboratory results as given in ChEMBL document CHEMBL3860041, “Synthesis, biological evaluation and molecular modeling study of some new methoxylated 2-benzylthio-quinazoline-4(3H)-ones as nonclassical antifolates” (Bioorg Med Chem Lett, 2016).

Experiments:
Assay type in all cases: functional
[1] = Growth inhibition of human K562 cells at 10 uM after 48 hrs by SRB assay relative to control; conditions: K562, 48 h, read-out: GI
How it was run: (§1)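 NCI 60-cell-line panel, nine tumor subpanels; compounds tested at a single dose of 10 μM in the primary screen.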

[2] = Growth inhibition of human ACHN cells at 10 uM after 48 hrs by SRB assay relative to control; conditions: read-out: GI; how it was run: as §1
[3] = Growth inhibition of human 786-0 cells at 10 uM after 48 hrs by SRB assay relative to control; conditions: 786-0, 48 h, read-out: GI; how it was run: as §1
[4] = Growth inhibition of human BT549 cells at 10 uM after 48 hrs by SRB assay relative to control; conditions: BT-549, 48 h, read-out: GI; how it was run: as §1
[5] = Growth inhibition of human MOLT4 cells at 10 uM after 48 hrs by SRB assay relative to control; conditions: MOLT-4, 48 h, read-out: GI; how it was run: as §1
[6] = Growth inhibition of human SN12C cells at 10 uM after 48 hrs by SRB assay relative to control; conditions: read-out: GI
How it was run: (§2)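 Primary screen across the full NCI 60 human tumour cell line panel, which covers nine tumour subpanels. A single dose of 10 μM was applied to each line, and growth was recorded for each cell line.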

[7] = Growth inhibition of human RXF393 cells at 10 uM after 48 hrs by SRB assay relative to control; conditions: RXF 393, 48 h, read-out: GI; how it was run: as §1
[8] = Growth inhibition of human HL-60(TB) cells at 10 uM after 48 hrs by SRB assay relative to control; conditions: HL-60, 48 h, read-out: GI
How it was run: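 NCI disease-oriented human tumour cell line screen: primary single-dose assay at 10 μM across the full 60-cell-line panel spanning nine tumour subpanels.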

Leukemia cell = assay: Potency index, ratio of 5-fluorouracil GI50 to compound GI50 for human leukemia cells
How it was run: (§3)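 GI50 for each cell line came from NCI panel testing over a 5-log dose range, with 5-fluorouracil tested alongside as the reference drug. The index relates the 5-fluorouracil GI50 to the compound GI50 within each tumour subpanel.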

[9] = Growth inhibition of human UACC257 cells at 10 uM after 48 hrs by SRB assay relative to control; conditions: UACC-257, 48 h, read-out: GI; how it was run: as §2
[10] = Growth inhibition of human ovarian cancer cells after 48 hrs by SRB assay; conditions: Cancer cell lines
How it was run: (§4)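 Follow-up NCI panel testing over a 5-log dose range for each cell line. GI50, TGI and LC50 were monitored, with 5-fluorouracil run as the positive control. Values are grouped by tumour subpanel.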

[11] = Growth inhibition of human SF268 cells at 10 uM after 48 hrs by SRB assay relative to control; conditions: SF-268, 48 h, read-out: GI; how it was run: as §1
[12] = Growth inhibition of human HOP62 cells at 10 uM after 48 hrs by SRB assay relative to control; conditions: HOP-62, 48 h, read-out: GI; how it was run: as §1
[13] = Growth inhibition of human UO31 cells at 10 uM after 48 hrs by SRB assay relative to control; conditions: UO-31, 48 h, read-out: GI; how it was run: as §2
[14] = Growth inhibition of human COLO205 cells at 10 uM after 48 hrs by SRB assay relative to control; conditions: COLO 205, 48 h, read-out: GI; how it was run: as §1
[15] = Growth inhibition of human A549 cells at 10 uM after 48 hrs by SRB assay relative to control; conditions: A549, 48 h, read-out: GI; how it was run: as §1
[16] = Growth inhibition of human CNS cancer cells after 48 hrs by SRB assay; conditions: Cancer cell lines
How it was run: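 Five-log dose range against NCI tumor cell lines, monitoring GI50, TGI and LC50 for each cell line; MG-MID values derived across the panel; 5-fluorouracil positive control.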

[17] = Growth inhibition of human colon cancer cells after 48 hrs by SRB assay; conditions: Cancer cell lines; how it was run: as §4
[18] = Growth inhibition of human NCI-H23 cells at 10 uM after 48 hrs by SRB assay relative to control; conditions: NCI-H23, 48 h, read-out: GI; how it was run: as §1
[19] = Growth inhibition of human OVCAR5 cells at 10 uM after 48 hrs by SRB assay relative to control; conditions: OVCAR-5, 48 h, read-out: GI; how it was run: as §1
[20] = Growth inhibition of human T47D cells at 10 uM after 48 hrs by SRB assay relative to control; conditions: read-out: GI; how it was run: as §2
[21] = Growth inhibition of human OVCAR4 cells at 10 uM after 48 hrs by SRB assay relative to control; conditions: OVCAR-4, 48 h, read-out: GI; how it was run: as §1
[22] = Growth inhibition of human HCT116 cells at 10 uM after 48 hrs by SRB assay relative to control; conditions: HCT-116, 48 h, read-out: GI; how it was run: as §1
[23] = Growth inhibition of human LOXIMVI cells at 10 uM after 48 hrs by SRB assay relative to control; conditions: LOX IMVI, read-out: GI; how it was run: as §1
[24] = Growth inhibition of human Hs 578T cells at 10 uM after 48 hrs by SRB assay relative to control; conditions: read-out: GI; how it was run: as §1
[25] = Growth inhibition of human SKOV3 cells at 10 uM after 48 hrs by SRB assay relative to control; conditions: SK-OV-3, 48 h, read-out: GI; how it was run: as §2
Cancer cell lines = assay: Potency index, ratio of 5-fluorouracil GI50 to compound GI50 for human CNS cancer cells; how it was run: as §3
[26] = Growth inhibition of human non-small cell lung cancer cells after 48 hrs by SRB assay; conditions: Cancer cell lines; how it was run: as §4
[27] = Growth inhibition of human MALME-3M cells at 10 uM after 48 hrs by SRB assay relative to control; conditions: read-out: GI; how it was run: as §1
[28] = Growth inhibition of human SR cells at 10 uM after 48 hrs by SRB assay relative to control; conditions: read-out: GI; how it was run: as §2
[29] = Growth inhibition of human SK-MEL-5 cells at 10 uM after 48 hrs by SRB assay relative to control; conditions: SK-MEL-5, 48 h, read-out: GI; how it was run: as §2
[30] = Growth inhibition of human A498 cells at 10 uM after 48 hrs by SRB assay relative to control; conditions: A498, 48 h, read-out: GI; how it was run: as §1
[31] = Growth inhibition of human NCI/ADR-RES cells at 10 uM after 48 hrs by SRB assay relative to control; conditions: read-out: GI; how it was run: as §1
[32] = Growth inhibition of human SK-MEL-2 cells at 10 uM after 48 hrs by SRB assay relative to control; conditions: SK-MEL-2, 48 h, read-out: GI; how it was run: as §2

COc1cc2nc(SCc3cc(OC)c(OC)c(OC)c3)n(Cc3ccccc3)c(=O)c2cc1OC
inhibition of growth at 10 µM [1]: 89.8%
inhibition of growth at 10 µM [2]: 60.8%
inhibition of growth at 10 µM [3]: 63.3%
inhibition of growth at 10 µM [4]: 83.2%
inhibition of growth at 10 µM [5]: 83.3%
inhibition of growth at 10 µM [6]: 58.8%
inhibition of growth at 10 µM [7]: 95.5%
inhibition of growth at 10 µM [8]: 88.1%
RatioGI50 (Leukemia cell): 2 - 10
inhibition of growth at 10 µM [9]: 36.7%
GI50 [10]: 6.4 µM
LC50 (50% lethal concentration) [10]: > 100 µM
TGI [10]: 62.7 µM
inhibition of growth at 10 µM [11]: 62.2%
inhibition of growth at 10 µM [12]: 58.6%
inhibition of growth at 10 µM [13]: 65.3%
inhibition of growth at 10 µM [14]: 92.6%
inhibition of growth at 10 µM [15]: 63.2%
GI50 [16]: 3.4 µM
LC50 (lethal concentration, 50% net cell kill) [16]: 80.6 µM
TGI [16]: 24.5 µM
GI50 [17]: 2.2 µM
LC50 [17]: > 100 µM
TGI [17]: 87.8 µM
inhibition of growth at 10 µM [18]: 79.6%
inhibition of growth at 10 µM [19]: 46.3%
inhibition of growth at 10 µM [20]: 64.1%
inhibition of growth at 10 µM [21]: 55.8%
inhibition of growth at 10 µM [22]: 85.4%
inhibition of growth at 10 µM [23]: 62.3%
inhibition of growth at 10 µM [24]: 73.3%
inhibition of growth at 10 µM [25]: 70.2%
RatioGI50 (Cancer cell lines): 2 - 10
GI50 [26]: 3.6 µM
LC50 (concentration killing 50% of cells) [26]: 94.5 µM
TGI [26]: 63.1 µM
inhibition of growth at 10 µM [27]: 78.1%
inhibition of growth at 10 µM [28]: 93.8%

COc1cc(CSc2nc3ccc(Cl)cc3c(=O)n2Cc2ccccc2)cc(OC)c1OC
inhibition of growth at 10 µM [1]: 87.2%
inhibition of growth at 10 µM [2]: 59.7%
inhibition of growth at 10 µM [3]: 56.6%
inhibition of growth at 10 µM [29]: 74.4%
inhibition of growth at 10 µM [4]: 78.3%
inhibition of growth at 10 µM [5]: 70.6%
inhibition of growth at 10 µM [6]: 61.5%
inhibition of growth at 10 µM [7]: 86.9%
inhibition of growth at 10 µM [8]: 85.4%
RatioGI50 (Leukemia cell): 2 - 10
inhibition of growth at 10 µM [30]: 76%
inhibition of growth at 10 µM [9]: 53.5%
GI50 [10]: 5.2 µM
LC50 (50% lethal concentration) [10]: > 100 µM
TGI [10]: 75.6 µM
inhibition of growth at 10 µM [11]: 59.1%
inhibition of growth at 10 µM [12]: 62.3%
inhibition of growth at 10 µM [13]: 72.9%
inhibition of growth at 10 µM [15]: 57.8%
GI50 [16]: 4.2 µM
LC50 (lethal concentration, 50% net cell kill) [16]: 81.8 µM
TGI [16]: 49.8 µM
GI50 [17]: 3.1 µM
LC50 [17]: 87.5 µM
TGI [17]: 86.3 µM
inhibition of growth at 10 µM [18]: 74.9%
inhibition of growth at 10 µM [31]: 86.1%
inhibition of growth at 10 µM [19]: 53.3%
inhibition of growth at 10 µM [20]: 66.1%
inhibition of growth at 10 µM [21]: 48%
inhibition of growth at 10 µM [22]: 79.2%
inhibition of growth at 10 µM [32]: 78.6%
inhibition of growth at 10 µM [23]: 60.7%
inhibition of growth at 10 µM [24]: 69.5%
inhibition of growth at 10 µM [25]: 75.7%
RatioGI50 (Cancer cell lines): 2 - 10
GI50 [26]: 5.5 µM
LC50 (concentration killing 50% of cells) [26]: 97.6 µM
TGI [26]: 66.5 µM
inhibition of growth at 10 µM [27]: 61.2%
inhibition of growth at 10 µM [28]: 76.9%
